# Rows were chosen to be rich in hits. Some 2.3% of all compounds tested hit in one or more screens of this group.
# NadD block: blocks S. aureus nicotinate mononucleotide adenylyltransferase; purified NadD enzyme, colorimetric absorbance read-out; hit rate 0.78% among 360,000; inhibition, % at 20 µM; AID 602399; in the data active = inhibition above about 26%
# SUMO1-SIM PPI: alters human SUMO1 binding to SIM partners; hit rate 0.33% among 360,000; inhibition, % at 20 µM; P63165; SUMO1 binding to a labelled peptide, TR-FRET, 1 h; AID 602429; in the data active = inhibition above about 37%
# Scp1 inh: blocks human Scp-1 phosphatase activity; Q9GZU7; Recombinant Scp1, phosphopeptide, malachite green phosphate absorbance; inhibition, % at 20 µM; hit rate 0.88% among 340,000; AID 493091;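 active = inhibition above about 50% at 20 µM, limit read from the data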;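 also: plate controls were DMSO wells with enzyme for no effect and wells lacking enzyme for full effect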
#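 System: SCP-1 catalytic domain; Reagent: Phospho 17-mer peptide substrate; Doses: one concentration, 20 µM, with 1.0% DMSO; Incubation: 45 min room-temperature reaction, 5 min colour, 30 min stabiliser; Signal: Phosphate-binding colour reagent, absorbance read at 630 nm.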
# DNMT1 inh: DNMT1 (human) enzyme inhibition | inhibition (reported as % activation of signal), % at 10 µM | DNMT1 molecular beacon, Hinp1I cleavage, fluorescence | hit rate 0.83% among 360,000 | P26358; in the data active = inhibition above about 50%
# STEP inh: blocks human striatal-enriched tyrosine phosphatase. P54829. AID 588621. inhibition, % at 20 µM. hit rate 0.25% among 360,000. recombinant STEP, OMFP fluorogenic substrate, fluorescence;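 active = inhibition at 20 µM, scaled per plate between control wells, above about 37%, limit read from the data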;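 also: 0% = DMSO with enzyme and substrate and 100% = substrate only without enzyme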
#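 Material: STEP (striatal-enriched tyrosine phosphatase) enzyme, cell-free; Compound dosing: 20 µM single dose in 1% DMSO; Technique: fluorescence read at 480 nm ex / 540 nm em; Times: reaction 20 min, ambient temperature; Medium: 50 mM Bis-Tris pH 6.0 with 2.5 mM DTT and 0.005% Tween 20; Also added: OMFP at 25 µM.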
# LMPTP block: LMPTP (human) inhibition; P24666; recombinant LMPTP-A, OMFP fluorogenic substrate, fluorescence intensity; inhibition, % at 20 µM; hit rate 0.22% among 360,000; AID 651560;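 active = compounds that cut the enzyme signal by at least half of the control window in the single-dose screen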;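 also: plate controls were DMSO wells with enzyme plus substrate for no effect and substrate without enzyme for full effect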
#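 test system = LMPTP-A | amount = 0.625 nM LMPTP-A final | reagent = fluorogenic phosphatase substrate OMFP at 400 µM final | incubation = 50 min at room temperature | benchmarks = no-enzyme low control, uninhibited high control | medium = Bis-Tris pH 6.0, DTT, detergent | signal = fluorescence intensity of OMFP turnover product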
# DNMT1 interf DR: shows spectral interference in the DNMT1 beacon assay; shares compounds with DNMT1 inh; molecular beacon fluorescence, spectral interference counter-screen; IC50, µM; 200 tested, under 10 active; AID 602382
# DNMT1 inh conf: DNMT1 inhibition confirmation, single concentration; shares compounds with DNMT1 inh; DNMT1 molecular beacon HinP1I cleavage, fluorescence; inhibition, % at 10 µM; hit rate 8% among 2,300;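 active = average inhibition of at least 30% in the single-concentration confirmation test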
# Beacon interf: counter-screen for DNMT1 inhibitors: spectral interference. shares compounds with DNMT1 inh. DNMT1 molecular beacon spectral interference counterscreen, fluorescence 485/520. activation (fluorescence interference), % at 10 µM. hit rate 1% among 2,300;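 active = activation of at least 30% at 10 µM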;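 also: DNMT1 catalytic domain with a HinP1I cleavage step and a FAM/dabcyl DNA beacon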
# STEP inh conf: confirmation of human STEP phosphatase inhibitors | recombinant STEP, OMFP fluorogenic substrate, fluorescence | shares compounds with STEP inh | hit rate 32% among 520 | AID 623866 | inhibition, % at 20 µM;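 also: 0% = enzyme with substrate plus DMSO and 100% = substrate without enzyme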
# NadD conf: confirmation of Staphylococcus aureus NadD inhibitors; shares compounds with NadD block; purified S. aureus NadD, colorimetric enzyme assay; inhibition, % at 20 µM; hit rate 13% among 2,000; in the data active = inhibition mostly above about 42%, no sharp cut-off; inactive = mostly below about 42%
# * hit, by the source's call; nt = no result shown. Unless noted, no rule for the calls is given here.
SMILES,NadD block,SUMO1-SIM PPI,Scp1 inh,DNMT1 inh,STEP inh,LMPTP block,NadD conf,others
CN1CCN(C(=O)COc2ccc(S(=O)(=O)N(C)Cc3ccccc3)cc2)CC1,-2,-3,-5,55*,0,-1,nt,DNMT1 inh conf=4;Beacon interf=9
C/C(=C/CCC(C)[C@H]1CC[C@@]2(C)C3=C(CC[C@]12C)[C@@]1(C)CCC(=O)C(C)(C)[C@@H]1CC3)C(=O)O (stereo not given in full),45*,41*,-8,60*,0,3,13,DNMT1 interf DR=>99;DNMT1 inh conf=23;Beacon interf=-9
CC(C)N1C(=O)/C(=C/C=C/c2ccco2)C(=O)N(Cc2ccco2)C1=O,17,8,70*,109*,2,5,nt,DNMT1 interf DR=>99;DNMT1 inh conf=27;Beacon interf=0
CC[C@H]1CN2CCC1C[C@H]2[C@H](O)c1ccnc2ccc(OC)cc12 (stereo not given in full),48*,55*,-9,45,48*,65*,-16,STEP inh conf=9
c1ccc2c(CN3CCN(C4CCCCC4)CC3)c[nH]c2c1,38*,6,-4,-9,-5,0,-19,
CC(C)CCn1c(=O)c(C(=O)Nc2ccccc2S(N)(=O)=O)c(O)c2ccccc21,49*,4,-21,-2,1,2,23,
Cc1ccc(Cn2cc(C=O)c(-c3ccc(C)cc3)n2)cc1,-2,3,-10,2,74*,3,nt,STEP inh conf=27*
CC(C)[C@H]1C(=O)O[C@@H]2CCN3CC=C(COC(=O)[C@](C)(O)[C@]1(C)O)[C@H]23,-2,3,-13,1,2,-1,nt,
COc1ccc(-c2nc3ccccc3c(=O)o2)cc1,-7,4,-2,-2,-1,-1,nt,
Cc1cccc(C)c1-n1nnnc1C(CCc1ccccc1)N1CCC(n2c(=O)[nH]c3ccccc32)CC1 (stereo not given),30*,2,nt,-7,1,3,1,
O=C(Cc1ccccc1F)N1CCN(CC(=O)N2CCCC2)CC1,-4,7,16,3,3,-2,nt,
CN1CCC2(CC1)N=C(c1ccc(F)cc1)C(=S)N2,-5,-3,-1,1,78*,1,nt,STEP inh conf=28*
Cc1cc(O)c2c(c1)C(=O)C13C(=C2O)C(=O)[C@H]2[C@@H](O)[C@@H]1[C@H]1[C@H](O)[C@@H]3C(=O)C3=C(O)c4c(O)cc(C)cc4C(=O)C312 (stereo not given in full),4,-10,1,18,1,6,nt,
C[C@]12CCC(=O)C=C1C=CC1C2CC[C@@]2(C)C1CC[C@@H]2O (stereo not given in full),1,-25,-4,1,3,-2,nt,
O=c1[nH]c(=S)[nH]c(O)c1N=Nc1ccc(SC(F)F)cc1,0,-35,4,0,1,4,nt,
CC(C)(C)n1nnnc1C(c1cccs1)N1CCC2(CC1)C(=O)NCN2c1ccccc1 (stereo not given),-1,3,nt,-2,2,0,nt,
Cc1ccc(C(=O)Nc2ccc(Cl)cc2C(=O)c2ccccc2)cc1,-4,-2,-8,-2,1,3,nt,
O=C(NC1CC1)c1cn(Cc2ccccc2)nc1-c1ccccc1,0,4,-3,1,1,0,nt,
COc1cc2c(cc1O)C[C@H]1NCCc3cc4c(c-2c31)OCO4,34*,7,-1,38,6,11,34,
O=C(Cc1cc(=O)oc2cc(O)ccc12)NN=Cc1ccc(N(CCCl)CCCl)cc1,54*,92*,-1,-3,-3,2,49*,
CC(C)(C)c1ccc(O)c(CN2CCN(c3ccccc3)CC2)c1,-10,-1,-4,-1,0,1,nt,
C[C@H](NC(=O)CCC(=O)N1C[C@H]2C[C@H](C1)c1cccc(=O)n1C2)c1ccccc1,-1,5,1,-1,1,1,nt,
CCCCn1c(=O)c(C(=O)Nc2ccccc2C)c(O)c2ccccc21,-6,-2,-10,0,2,1,nt,
COc1ccc2nc(-c3ccc(CN4CCC(n5c(=O)[nH]c6ccccc65)CC4)cc3)c(-c3ccccc3)nc2c1,37*,-16,nt,nt,nt,22,20,
NNC(=O)c1nc[nH]c1C(=O)Nc1ccc(Cl)cc1C(=O)c1ccccc1,48*,2,-2,-16,4,-1,24,
C/C(=N\NC(=S)Nc1ccccc1)c1c(O)n(C)c(=O)n(C)c1=O,-1,7,-12,-2,0,-1,nt,
O=c1[nH]c(=S)[nH]c(O)c1N=Nc1ccc(S(=O)(=O)N2CCc3ccccc32)cc1,49*,-17,-9,-14,0,1,70*,
CC(=NCc1ccc2c(c1)OCO2)c1c(O)n(-c2ccccc2)c(=O)[nH]c1=O,-3,0,-7,-3,0,-2,nt,
Cc1ccc2nc(-c3ccc(CN4CCC(n5c(=O)[nH]c6ccccc65)CC4)cc3)c(-c3ccccc3)nc2c1,25,1,nt,nt,nt,14,nt,
CCN1C(=O)C(=C/C=C/c2ccco2)C(=O)N(CC)C1=S,22,19,55*,101*,-6,6,nt,DNMT1 inh conf=12;Beacon interf=-3

# High-throughput results deposited in PubChem BioAssay by Sanford-Burnham Center for Chemical Genomics.
